According to the array DNA melting data of Ke et al. (doi:10.1101/2024.01.08.574731):

Experiments:
[1] = melting temperature; fluorescence melt of hairpins on a sequencing array, two-state fit, raised by 9.35 °C to match UV melts; details: sodium 0.088 M
How it was run: (§1)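 On a sequenced MiSeq flow cell, library hairpins with annealed Cy3 and quencher oligos were imaged for Cy3 fluorescence in 2.5 °C steps up to 60 °C, in 50 mM Na-HEPES pH 8.0, 25 mM NaCl. Normalisation used pre-quench Cy3 and control constructs. Bootstrapped two-state fits gave melting temperature and folding enthalpy, combined by inverse variance across four replicates and with fitted temperatures raised by 9.35 °C to match UV melts.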

[2] = folding enthalpy; higher = less favourable; fluorescence melt of hairpins on a sequencing array, two-state fit; details: sodium 0.088 M
How it was run: as §1

CAGGAGAAATCCTG (((((....)))))
Tm [1]: 43.7 °C
folding enthalpy [2]: -19.7 kcal/mol

CAGTAGAAATACTG (((((....)))))
Tm [1]: 38.6 °C
folding enthalpy [2]: -15.3 kcal/mol

CAGTCGAAAGACTG (((((....)))))
Tm [1]: 61.4 °C
folding enthalpy [2]: -27.2 kcal/mol

CAGTTGAAAAACTG (((((....)))))
Tm [1]: 44.7 °C
folding enthalpy [2]: -20.9 kcal/mol

CATACGAAAGTATG (((((....)))))
Tm [1]: 50.4 °C
folding enthalpy [2]: -25.1 kcal/mol

CATTGGAAACAATG (((((....)))))
Tm [1]: 42.3 °C
folding enthalpy [2]: -22.2 kcal/mol

CCAATGAAAATTGG (((((....)))))
Tm [1]: 41.9 °C
folding enthalpy [2]: -18.1 kcal/mol

CCACGGAAACGTGG (((((....)))))
Tm [1]: 69.2 °C
folding enthalpy [2]: -21.2 kcal/mol

CCACTGAAAAGTGG (((((....)))))
Tm [1]: 54.5 °C
folding enthalpy [2]: -25.3 kcal/mol

CCATAGAAATATGG (((((....)))))
Tm [1]: 35.2 °C
folding enthalpy [2]: -11.6 kcal/mol

CCATTGAAAAATGG (((((....)))))
Tm [1]: 41.6 °C
folding enthalpy [2]: -22.2 kcal/mol

CCCTAGAAATAGGG (((((....)))))
Tm [1]: 38.2 °C
folding enthalpy [2]: -20.7 kcal/mol

CCTCGGAAACGAGG (((((....)))))
Tm [1]: 55.7 °C
folding enthalpy [2]: -25.8 kcal/mol

CGAAACGGAAACGTCTCG (((.(((....))).)))
Tm [1]: 39 °C
folding enthalpy [2]: -27.3 kcal/mol

CGAACGGAAACGTAGTCG ((((((....)))..)))
Tm [1]: 26.4 °C
folding enthalpy [2]: -10.8 kcal/mol

CGAACGGAAACGTATCG ((((((....))).)))
Tm [1]: 36.1 °C
folding enthalpy [2]: -19.2 kcal/mol

CGAACGGAAACGTTCTCG ((((((....)))..)))
Tm [1]: 36.8 °C
folding enthalpy [2]: -11.2 kcal/mol

CGAAGCGGAAACGCTCG (((.(((....))))))
Tm [1]: 53.5 °C
folding enthalpy [2]: -22.7 kcal/mol

CGAATCCGGAAACGGTCG (((..(((....))))))
Tm [1]: 33.6 °C
folding enthalpy [2]: -11.9 kcal/mol

CGACACCGGAAACGGTCG (((..(((....))))))
Tm [1]: 42 °C
folding enthalpy [2]: -13.7 kcal/mol

CGACAGAAATGTCG (((((....)))))
Tm [1]: 52.9 °C
folding enthalpy [2]: -26.1 kcal/mol

CGACCGGAAACGGAGTCG ((((((....)))..)))
Tm [1]: 45.4 °C
folding enthalpy [2]: -27.2 kcal/mol

CGACCGGAAACGGCGTCG ((((((....)))..)))
Tm [1]: 50.2 °C
folding enthalpy [2]: -18.1 kcal/mol

CGACCGGAAACGGCTCG ((((((....))).)))
Tm [1]: 48.2 °C
folding enthalpy [2]: -28.8 kcal/mol

CGACCGGAAACGGTGTCG ((((((....)))..)))
Tm [1]: 43 °C
folding enthalpy [2]: -14.8 kcal/mol

CGACTCGGAAACGATCG (((.(((....))))))
Tm [1]: 40.5 °C
folding enthalpy [2]: -31.8 kcal/mol

CGAGACGGAAACGTTCG (((.(((....))))))
Tm [1]: 40.9 °C
folding enthalpy [2]: -26.3 kcal/mol

CGAGCCGGAAACGGTTCG (((.(((....))).)))
Tm [1]: 56 °C
folding enthalpy [2]: -40.1 kcal/mol

CGAGCGCGGAAACGCTCG (((..(((....))))))
Tm [1]: 68.5 °C
folding enthalpy [2]: -29.8 kcal/mol

CGAGCGGAAACGCAATCG ((((((....)))..)))
Tm [1]: 38.7 °C
folding enthalpy [2]: -19.3 kcal/mol

CGAGCGGAAACGCCCTCG ((((((....)))..)))
Tm [1]: 35.9 °C
folding enthalpy [2]: -12.8 kcal/mol

CGAGCGGAAACGCCTCG ((((((....))).)))
Tm [1]: 52.3 °C
folding enthalpy [2]: -29.6 kcal/mol

CGAGCGGAAACGCGATCG ((((((....)))..)))
Tm [1]: 47 °C
folding enthalpy [2]: -12.1 kcal/mol

CGAGCGGAAACGCTTTCG ((((((....)))..)))
Tm [1]: 30.4 °C
folding enthalpy [2]: -11.8 kcal/mol

CGAGGCGGAAACGCATCG (((.(((....))).)))
Tm [1]: 64.2 °C
folding enthalpy [2]: -37 kcal/mol

CGAGGCGGAAACGCTCG (((.(((....))))))
Tm [1]: 51 °C
folding enthalpy [2]: -20.5 kcal/mol

CGAGTCCGGAAACGGTCG (((..(((....))))))
Tm [1]: 42.4 °C
folding enthalpy [2]: -12.3 kcal/mol

CGAGTCGGAAACGAATCG (((.(((....))).)))
Tm [1]: 52.2 °C
folding enthalpy [2]: -39.9 kcal/mol

CGAGTGCGGAAACGCTCG (((..(((....))))))
Tm [1]: 47.7 °C
folding enthalpy [2]: -21.6 kcal/mol

CGATCCGGAAACGGCTCG (((.(((....))).)))
Tm [1]: 48.1 °C
folding enthalpy [2]: -28.7 kcal/mol

CGATCGGAAACGAACTCG ((((((....)))..)))
Tm [1]: 24.4 °C
folding enthalpy [2]: -9.8 kcal/mol

CGATCGGAAACGACTTCG ((((((....)))..)))
Tm [1]: 25.6 °C
folding enthalpy [2]: -11.3 kcal/mol

CGATGACGGAAACGTTCG (((..(((....))))))
Tm [1]: 36.7 °C
folding enthalpy [2]: -29.1 kcal/mol

CGATGCGGAAACGCTCG (((.(((....))))))
Tm [1]: 50 °C
folding enthalpy [2]: -28.4 kcal/mol

CGATTCGGAAACGATTCG (((.(((....))).)))
Tm [1]: 45.8 °C
folding enthalpy [2]: -33.2 kcal/mol

CGCAAACGGAAACGTGCG (((..(((....))))))
Tm [1]: 50.9 °C
folding enthalpy [2]: -36.2 kcal/mol

CGCACGGAAACGTAGGCG ((((((....)))..)))
Tm [1]: 46.3 °C
folding enthalpy [2]: -30.6 kcal/mol

CGCACGGAAACGTATGCG ((((((....)))..)))
Tm [1]: 46.7 °C
folding enthalpy [2]: -35.9 kcal/mol

CGCACGGAAACGTGGCG ((((((....))).)))
Tm [1]: 54.2 °C
folding enthalpy [2]: -25.9 kcal/mol
